Measurements published in ChEMBL document CHEMBL1138837, “Structure-activity study on the Phe side chain arrangement of endomorphins using conformationally constrained analogues” (J Med Chem, 2004).
Residues, ends and D or L forms follow the SMILES beside them.

Key:
[1] = target: Delta-type opioid receptor (Rattus norvegicus, UniProt P33533); experiment: Displacement of [3H]Ile5,6-deltorphin II from opioid receptor delta 1 of rat brain membranes; format: cell membranes, Membrane
[2] = species on record: Rattus norvegicus; experiment: In vitro percent maximal stimulation of [35S]GTP-gamma-S, binding by the compound in rat brain membranes; format: functional; conditions: Membrane
Method in brief: (§1)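 Rat brain membranes (about 10 µg protein) with 0.05 nM [35S]GTPγS, 100 µM GDP and compound at 10^-9–10^-5 M, in Tris-EGTA buffer (1 mM EGTA, 3 mM MgCl2, NaCl, pH 7.4), at 30 °C for 60 min. Basal binding was measured without compound; nonspecific binding with 100 µM GTPγS. GF/B filtration was used, with three experiments in triplicate. Stimulation is expressed as percent of specific binding.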

[3] = species on record: Rattus norvegicus; experiment: In vitro effective dose against [35S]GTP-gamma-S, binding to rat brain membranes; format: functional; conditions: Membrane; method in brief: as §1
[4] = target: T1, Mu-type opioid receptor (Rattus norvegicus, UniProt P33535); experiment: In vitro binding affinity towards Opioid receptor mu 1 in rat brain membranes; format: cell membranes
Method in brief: (§2)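 Wistar rat brain membranes without cerebellum (300–500 µg protein) in 50 mM Tris-HCl, pH 7.4, for competition binding. Incubation was stopped by vacuum filtration on GF/C filters, with two ice-cold buffer washes, then scintillation counting. Nonspecific binding was defined with 10 µM naloxone. Each assay was run in duplicate and repeated at least three times, with nonlinear least-squares fitting.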

[5] = target: T1, Mu-type opioid receptor; experiment: Affinity for Opioid receptor mu 1 in rat brain membranes; format: cell membranes; method in brief: as §2
[6] = target: Mu-type opioid receptor (Mus musculus, UniProt P42866); experiment: Inhibition of Mu opioid receptor of mouse vas deferens
Method in brief: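 Mouse vas deferens in Mg-free Krebs at 31 °C, 0.1 g initial tension, equilibrated 30 min under electrical stimulation. Inhibition of evoked contractions was measured with noncumulative dose–response curves, and IC50 was obtained by sigmoidal fitting.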

[7] = target: Mu-type opioid receptor (Cavia porcellus, UniProt P97266); experiment: Inhibition of Opioid receptor mu 1 of guinea pig ileum; format: tissue-based
Method in brief: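 Guinea pig ileum in Krebs solution at 37 °C, initial tension 0.8 g, equilibrated 60 min under electrical stimulation. Electrically evoked contractions were inhibited, using noncumulative dose–response curves, with IC50 from sigmoidal curve fitting.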

[8] = target: T1, Mu-type opioid receptor; experiment: Displacement of [3H]DAMGO from Opioid receptor mu 1 of rat brain membranes; format: cell membranes, Membrane
[9] = target: T1, Mu-type opioid receptor; experiment: Displacement of [3H]endomorphin-2 from Opioid receptor mu 1 of rat brain membranes; format: cell membranes, Membrane
[10] = Half-life in rat brain homogenate; format: ADME
Method in brief: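 Peptide from a 1 mM stock in 50 mM Tris-HCl, pH 7.4, was incubated at 37 °C with rat brain homogenate (5.4 mg/mL protein). Timed aliquots were acidified with 0.1 M HCl, centrifuged, and analysed by RP-HPLC with UV detection at 216 nm. The rate constant came from ln(A/A0) versus time (at least five points). Half-life assumed pseudo-first-order kinetics, from 3–5 measurements.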

Chain of Mu-type opioid receptor (Cavia porcellus, UniProt P97266) (P97266 whole entry): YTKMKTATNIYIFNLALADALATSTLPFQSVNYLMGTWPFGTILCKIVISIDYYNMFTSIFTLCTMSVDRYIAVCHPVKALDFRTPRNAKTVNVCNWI
Chain of Delta-type opioid receptor (P33533 whole entry): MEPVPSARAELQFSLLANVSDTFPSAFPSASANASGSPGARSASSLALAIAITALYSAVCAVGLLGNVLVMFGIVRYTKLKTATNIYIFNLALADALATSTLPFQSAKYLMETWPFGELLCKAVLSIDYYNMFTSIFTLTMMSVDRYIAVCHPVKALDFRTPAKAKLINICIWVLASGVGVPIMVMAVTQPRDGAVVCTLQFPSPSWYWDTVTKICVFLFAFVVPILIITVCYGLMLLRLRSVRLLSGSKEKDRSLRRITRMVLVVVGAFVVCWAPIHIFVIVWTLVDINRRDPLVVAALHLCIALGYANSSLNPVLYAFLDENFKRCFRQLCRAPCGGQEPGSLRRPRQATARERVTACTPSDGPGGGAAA
T1 sequence (P33535 whole entry): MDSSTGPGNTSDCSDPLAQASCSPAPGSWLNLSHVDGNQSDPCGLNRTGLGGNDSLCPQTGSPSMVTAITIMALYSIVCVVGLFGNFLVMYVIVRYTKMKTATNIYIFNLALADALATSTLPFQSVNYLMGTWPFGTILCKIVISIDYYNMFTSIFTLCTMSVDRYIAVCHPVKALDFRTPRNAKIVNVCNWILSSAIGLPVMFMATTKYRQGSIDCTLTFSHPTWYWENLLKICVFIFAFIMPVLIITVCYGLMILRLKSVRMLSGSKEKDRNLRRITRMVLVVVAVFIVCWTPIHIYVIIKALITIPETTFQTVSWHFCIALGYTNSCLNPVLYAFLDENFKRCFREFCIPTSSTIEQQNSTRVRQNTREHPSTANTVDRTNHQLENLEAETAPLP
Chain of Mu-type opioid receptor (Mus musculus, UniProt P42866) (P42866 whole entry): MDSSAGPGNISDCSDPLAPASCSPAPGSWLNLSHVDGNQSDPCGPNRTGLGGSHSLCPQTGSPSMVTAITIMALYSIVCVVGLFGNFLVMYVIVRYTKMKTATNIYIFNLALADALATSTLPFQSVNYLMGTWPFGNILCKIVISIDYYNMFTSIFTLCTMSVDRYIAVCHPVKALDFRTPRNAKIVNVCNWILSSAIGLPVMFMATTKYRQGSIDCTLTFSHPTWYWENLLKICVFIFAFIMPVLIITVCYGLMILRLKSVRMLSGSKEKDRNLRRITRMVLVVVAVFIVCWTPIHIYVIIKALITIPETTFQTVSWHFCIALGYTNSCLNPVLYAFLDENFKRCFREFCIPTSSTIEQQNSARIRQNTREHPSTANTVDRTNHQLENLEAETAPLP

SMILES | Ki [1] [µM] | Max stimulation [2] [%] | ED50 [3] [nM] | IC50 [4] [nM] | Ki [5] [nM] | IC50 [6] [nM] | IC50 [7] [nM] | Ki [8] [nM] | Ki [9] [nM] | half-life [10] [min]
C[C@H](c1ccccc1)[C@H](NC(=O)[C@@H]1CCCN1C(=O)[C@@H](N)Cc1ccc(O)cc1)C(=O)N[C@@H](Cc1ccccc1)C(N)=O | > 10 | 146 | 1800 |  |  |  |  |  |  | 
N[C@@H](Cc1ccc(O)cc1)C(=O)N1CCC[C@H]1C(=O)N[C@@H](Cc1ccccc1)C(=O)O (H-Tyr-Pro-Phe-OH) |  |  |  | 161 | 46.3 |  |  |  |  | 
C[C@H](c1ccccc1)[C@@H](NC(=O)[C@@H]1CCCN1C(=O)[C@@H](N)Cc1ccc(O)cc1)C(=O)N[C@@H](Cc1ccccc1)C(N)=O | 6.76 | 105 | 7.7 |  |  |  |  |  |  | 
C[C@H](c1ccccc1)[C@@H](NC(=O)[C@H](Cc1ccccc1)NC(=O)[C@@H]1CCCN1C(=O)[C@@H](N)Cc1ccc(O)cc1)C(N)=O | 5.18 | 108 | 104 |  |  | > 10000 | 816 | 250 | 127 | 
C[C@H](c1ccccc1)[C@@H](NC(=O)[C@H](Cc1c[nH]c2ccccc12)NC(=O)[C@@H]1CCCN1C(=O)[C@@H](N)Cc1ccc(O)cc1)C(N)=O |  | 114 | 1490 |  |  |  |  | 45.3 | 43.6 | 
C[C@@H](c1ccccc1)[C@H](NC(=O)[C@H](Cc1ccccc1)NC(=O)[C@@H]1CCCN1C(=O)[C@@H](N)Cc1ccc(O)cc1)C(N)=O | 6.36 | 148 | 139 |  |  | 9.15 | 3.46 | 1.67 | 0.97 | 16.1
C[C@@H](c1ccccc1)[C@H](NC(=O)[C@@H]1CCCN1C(=O)[C@@H](N)Cc1ccc(O)cc1)C(=O)N[C@@H](Cc1ccccc1)C(N)=O | 0.179 | 160 | 1610 |  |  |  |  |  |  | 
C[C@@H](c1ccccc1)[C@@H](NC(=O)[C@H](Cc1ccccc1)NC(=O)[C@@H]1CCCN1C(=O)[C@@H](N)Cc1ccc(O)cc1)C(N)=O | > 10 | 115 | 572 |  |  | > 10000 | 589 | 104 | 47.7 | 
C[C@@H](c1ccccc1)[C@@H](NC(=O)[C@@H]1CCCN1C(=O)[C@@H](N)Cc1ccc(O)cc1)C(=O)N[C@@H](Cc1ccccc1)C(N)=O | > 10 | 103 | 53 |  |  |  |  |  |  | 
NC(=O)[C@H](Cc1ccccc1)NC(=O)[C@H](Cc1ccccc1)NC(=O)[C@@H]1CCCN1C(=O)[C@@H](N)Cc1ccc(O)cc1 [ENDOMORPHIN 2] |  | 213 |  |  |  |  |  |  |  | 3.8
C[C@H](c1ccccc1)[C@H](NC(=O)[C@H](Cc1c[nH]c2ccccc12)NC(=O)[C@@H]1CCCN1C(=O)[C@@H](N)Cc1ccc(O)cc1)C(N)=O |  | 126 | 209 |  |  |  |  | 26.3 | 23.4 | 
NC(=O)[C@H](Cc1ccccc1)NC(=O)[C@H](Cc1c[nH]c2ccccc12)NC(=O)[C@@H]1CCCN1C(=O)[C@@H](N)Cc1ccc(O)cc1 [ENDOMORPHIN-1] |  | 237 | 289 |  |  |  |  |  |  | 4.9
C[C@@H](c1ccccc1)[C@@H](NC(=O)[C@H](Cc1c[nH]c2ccccc12)NC(=O)[C@@H]1CCCN1C(=O)[C@@H](N)Cc1ccc(O)cc1)C(N)=O |  | 124 | 784 |  |  |  |  | 107 | 47 | 
C[C@H](c1ccccc1)[C@H](NC(=O)[C@H](Cc1ccccc1)NC(=O)[C@@H]1CCCN1C(=O)[C@@H](N)Cc1ccc(O)cc1)C(N)=O | 4.9 | 132 | 455 |  |  | 235 | 89.9 | 69.5 | 23.4 | 
C[C@@H](c1ccccc1)[C@H](NC(=O)[C@H](Cc1c[nH]c2ccccc12)NC(=O)[C@@H]1CCCN1C(=O)[C@@H](N)Cc1ccc(O)cc1)C(N)=O |  | 163 | 114 |  |  |  |  | 0.8 | 0.47 | 10.7
